The text below walks through data of ChEMBL document CHEMBL1147971, “Evaluation of N-(phenylmethyl)-4-[5-(phenylmethyl)-4,5,6,7-tetrahydro-1H-imidazo[4,5-c]pyridin-4-yl]benzamide inhibitors of Mycobacterium tuberculosis growth” (Bioorg Med Chem Lett, 2007).

The subject of data set [1] is Mycobacterium tuberculosis. In words: Antibacterial activity against Mycobacterium tuberculosis. In kind it is functional. Put shortly:
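M. tuberculosis broth cultures grown in 96-well microtitre plates with drug. Growth read indirectly by metabolic reduction of fluorescent Alamar blue. MIC taken as the minimum drug concentration giving 50% inhibition of growth.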

Data set [2] can be described thus: Cytotoxicity against HEPG2 cells. The format is cell-based. The conditions noted are these: human; for cytotoxicity: read-out: Inhibition; for CC50: read-out: TC50 (the source's name).
Data set [3] can be described thus: Permeability across artificial cell membrane. In kind it is ADME. The conditions noted are these: for Papp: not told, read-out: permeability. A digest of the protocol:
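High-throughput artificial membrane assay measuring passive diffusion of compound across a phospholipid monolayer.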

Data set [4] has as its system Staphylococcus aureus. In words: Antibacterial activity against Staphylococcus aureus ATCC 29213. In kind it is functional, organism-based.
The mark [5] stands for this setting: Mycobacterium tuberculosis, read-out: MIC.

SMILES strings stand for the structures. Values after ≈ are worked out from the molar mass of the structure shown. Active and inactive are the calls of the source. No cut-off for these calls is given here. A value given as a limit tells only on which side of the number the result lay.

On to `COc1ccc(CNC(=O)c2ccc(C3c4nc[nH]c4CCN3c3ccc4ccccc4c3)cc2)cc1` (configuration not stated), for which the minimal inhibitory concentration (MIC) in data set [1] (setting [5]) is 32 µM (≈ 15.6 µg/mL). Further, in data set [2], the cytotoxicity came to 25% and the CC50 was above 12.4 µM.

Regarding `COc1ccc(CNC(=O)c2ccc(C3c4nc[nH]c4CCN3Cc3cccc(Cl)c3)cc2)cc1` (stereo in doubt; 8f), in data set [2], the cytotoxicity turned out to be 25% and the CC50 was above 12.8 µM.

In the case of `O=C(NCc1ccccc1)c1ccc(C2c3nc[nH]c3CCN2Cc2cccc(Cl)c2Cl)cc1` (configuration not stated), the MIC in data set [1] (setting [5]) turned out to be 32 µM (≈ 15.7 µg/mL).

As for `COc1ccc(CNC(=O)c2ccc(C3c4nc[nH]c4CCN3Cc3cccc(Cl)c3)cc2)cc1` (stereo in doubt; 9d), the Papp in data set [3] was determined as 21 ×10⁻⁶ cm/s. For the same molecule, the MIC in data set [1] (setting [5]) was found to be 63 µM (≈ 30.7 µg/mL).

Regarding `COc1ccc(CNC(=O)c2ccc(C3c4nc[nH]c4CCN3Cc3cc(OC)c(OC)cc3OC)cc2)cc1` (configuration not stated), the outcome in data set [4] was Active. In addition, the MIC in data set [1] (setting [5]) worked out at 63 µM (≈ 34.2 µg/mL). For the same molecule, in data set [2], the cytotoxicity came out at 20% and the CC50 is above 11.5 µM.

Consider `COc1ccc(CNC(=O)c2ccc(C3c4nc[nH]c4CCN3Cc3cccc(Cl)c3Cl)cc2)cc1` (stereo in doubt; 9a), for which, in data set [3], the Papp was 8 ×10⁻⁶ cm/s.

The molecule `COc1ccc(CNC(=O)c2ccc(C3c4nc[nH]c4CCN3Cc3cccc(Cl)c3Cl)cc2)cc1` (stereo in doubt; 9b) yielded a permeability in data set [3] of 8 ×10⁻⁶ cm/s. Also, in data set [1], the MIC came to 63 µM (≈ 32.9 µg/mL).

For `O=C(NCc1ccccc1)c1ccc(C2c3nc[nH]c3CCN2Cc2cccc(Cl)c2)cc1` (configuration not stated), the MIC in data set [1] (setting [5]) was determined as 32 µM (≈ 14.6 µg/mL).

In data set [3], `COc1ccc(CNC(=O)c2ccc(C3c4nc[nH]c4CCN3Cc3cccc(Cl)c3)cc2)cc1` (stereo in doubt; 9c) gave a permeability of 21 ×10⁻⁶ cm/s. For the same molecule, the MIC in data set [1] amounted to 32 µM (≈ 15.6 µg/mL).

For the molecule `O=C(NCc1ccccc1)c1ccc(C2c3nc[nH]c3CCN2c2ccc3ccccc3c2)cc1` (configuration not stated), in data set [1] (setting [5]), the MIC was 16 µM (≈ 7.34 µg/mL). Besides, in data set [2], the cytotoxicity is above 20% and the CC50 is above 13.2 µM.

With `COc1ccc(CNC(=O)c2ccc(C3c4nc[nH]c4CCN3Cc3cccc(Cl)c3Cl)cc2)cc1` (stereo in doubt; 8e), the MIC in data set [1] (setting [5]) was 32 µM (≈ 16.7 µg/mL).
